Assays:
Hepatitis B virus [1] = test: Antiviral activity against HBV in human HepAD38 cells assessed as intracellular viral DNA levels treated for 3 days measured on day 6 […] by RT-PCR; assay type: functional, organism-based
Summary of the method: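 HepAD38 cells seeded at 5 x 10^5/well, grown 2-3 days with 0.3 µg/ml tetracycline, then induced by PBS wash and tetracycline/G418-free medium with or without compound at 37°C, 5% CO2. Medium changed after 3 days. Intracellular HBV DNA measured on day 6 postinduction by TaqMan real-time PCR against a plasmid standard curve, given as % of mock.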

Rattus norvegicus [2] = test: Elimination half life in Sprague-Dawley rat assessed as tenofovir level at 10 mg/kg, po administered daily for 7 days measured on day 7; assay type: ADME, organism-based; set-up: dose 10 mg/kg, route oral; details: in vivo, 168 h
Summary of the method: (§1)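 Oral once daily for 7 days, vehicle or 10, 30 or 100 mg/kg/day, Sprague-Dawley rats 8-12 weeks old, not fasted. Plasma sampled 0.5, 1, 2, 4, 12, 24 h after dosing on days 1 and 7 (1 rat/sex/time point). CMX157 and tenofovir measured by HPLC-MS/MS, LOQ 1 ng/ml (values below set to zero). Noncompartmental analysis; Cmax/Tmax by direct observation, AUC by linear-log trapezoidal rule.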

Rattus norvegicus [3] = test: AUC (0 to infinity) in Sprague-Dawley rat assessed as tenofovir level at 100 mg/kg, po administered daily for 7 days measured on day 1; assay type: ADME, organism-based, Plasma; set-up: time infinity, dose 100 mg/kg, route oral; details: in vivo, 168 h; summary of the method: as §1
[4] = Cytotoxicity against human HepG2 cells by MTS assay; assay type: cell-based; details: human, HepG2 cells
Summary of the method: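 Exponentially growing HepG2 cells (parent hepatoma line); cytostatic effect measured by MTS method.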

Rattus norvegicus [5] = test: Tmax in Sprague-Dawley rat assessed as tenofovir level at 10 mg/kg, po administered daily for 7 days measured on day 7; assay type: ADME, organism-based; set-up: dose 10 mg/kg, route oral; details: in vivo, 168 h; summary of the method: as §1
Rattus norvegicus [6] = test: AUC (0 to infinity) in Sprague-Dawley rat assessed as tenofovir level at 10 mg/kg, po administered daily for 7 days measured on day 1; assay type: ADME, organism-based, Plasma; set-up: time infinity, dose 10 mg/kg, route oral; details: in vivo, 168 h; summary of the method: as §1
Rattus norvegicus [7] = test: AUC (0 to infinity) in Sprague-Dawley rat assessed as tenofovir level at 30 mg/kg, po administered daily for 7 days measured on day 1; assay type: ADME, organism-based, Plasma; set-up: time infinity, dose 30 mg/kg, route oral; details: in vivo, 168 h
Summary of the method: (§2)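 Sprague-Dawley rats (3/sex/group), about 8 to 12 weeks old and not fasted, got vehicle or 10, 30 or 100 mg/kg/day orally once daily for 7 days. Blood was drawn at 0.5, 1, 2, 4, 12 and 24 h after dosing on days 1 and 7 (1 rat/sex/time point). Plasma was deproteinized, then HPLC-MS/MS (LOQ 1 ng/ml, values below set to zero). Noncompartmental analysis, AUC by linear-log trapezoidal rule.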

[8] = Cytotoxicity against human HepG2(2.2.15) cells after 24 hrs by neutral red uptake assay; assay type: cell-based; details: human, HepG2 2.2.15 cells
Summary of the method: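 Confluent 2.2.15 cells given nine daily treatments. Neutral red uptake read by absorbance of internalized dye 24 h after the last treatment, three cultures per concentration.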

Rattus norvegicus [9] = test: Tmax in Sprague-Dawley rat assessed as tenofovir level at 30 mg/kg, po administered daily for 7 days measured on day 1; assay type: ADME, organism-based; set-up: dose 30 mg/kg, route oral; details: in vivo, 168 h; summary of the method: as §1
[10] = tested on: Human immunodeficiency virus 1; test: Antiviral activity against HIV1 clade B HT/92/599 isolate in human PBMC assessed as reduction in reverse transcriptase; assay type: functional, organism-based; details: Human immunodeficiency virus 1, clade B
Summary of the method: (§3)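 Fresh human PBMCs, seronegative for HIV and HBV, infected with HIV-1 clade B HT/92/599. Antiviral read-out by reverse transcriptase reduction; cytotoxicity by XTT staining. EC50, CC50 and CC50/EC50 taken from data plots, given as mean ± standard deviation of triplicate determinations.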

[11] = Selectivity index, ratio of CC50 for human HepG2 cells to EC50 for HBV
Rattus norvegicus [12] = test: Tmax in Sprague-Dawley rat assessed as tenofovir level at 100 mg/kg, po administered daily for 7 days measured on day 1; assay type: ADME, organism-based; set-up: dose 100 mg/kg, route oral; details: in vivo, 168 h; summary of the method: as §1
Rattus norvegicus [13] = test: Elimination half life in Sprague-Dawley rat assessed as tenofovir level at 10 mg/kg, po administered daily for 7 days measured on day 1; assay type: ADME, organism-based; set-up: dose 10 mg/kg, route oral; details: in vivo, 168 h; summary of the method: as §2
Rattus norvegicus [14] = test: Elimination half life in Sprague-Dawley rat assessed as tenofovir level at 100 mg/kg, po administered daily for 7 days measured on day 1; assay type: ADME, organism-based; set-up: dose 100 mg/kg, route oral; details: in vivo, 168 h; summary of the method: as §1
Rattus norvegicus [15] = test: AUC (0 to infinity) in Sprague-Dawley rat assessed as tenofovir level at 30 mg/kg, po administered daily for 7 days measured on day 7; assay type: ADME, organism-based, Plasma; set-up: time infinity, dose 30 mg/kg, route oral; details: in vivo, 168 h; summary of the method: as §1
[16] = tested on: Human immunodeficiency virus 1; test: Antiviral activity against HIV1 LAI in human MT2 cells assessed as inhibition of p24 antigen production by ELISA; assay type: functional, organism-based; details: Human immunodeficiency virus 1, LAI
Summary of the method: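 MT-2 cells in RPMI 1640 with 10% FBS and 10 mM HEPES, infected with HIV-1 LAI at MOI 0.001 TCID50/cell. Incubated with threefold serial dilutions, three wells per dilution. EC50 taken as the concentration inhibiting p24 antigen production by 50%.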

[17] = Selectivity index, ratio of CC50 for human PBMC to EC50 for HIV1 clade B HT/92/599 isolate; summary of the method: as §3
Rattus norvegicus [18] = test: Tmax in Sprague-Dawley rat assessed as tenofovir level at 10 mg/kg, po administered daily for 7 days measured on day 1; assay type: ADME, organism-based; set-up: dose 10 mg/kg, route oral; details: in vivo, 168 h; summary of the method: as §1
[19] = Selectivity index, ratio of CC50 for human HepG2(2.2.15) cells to EC50 for HBV
Rattus norvegicus [20] = test: Tmax in Sprague-Dawley rat assessed as tenofovir level at 30 mg/kg, po administered daily for 7 days measured on day 7; assay type: ADME, organism-based; set-up: dose 30 mg/kg, route oral; details: in vivo, 168 h; summary of the method: as §1
Rattus norvegicus [21] = test: AUC (0 to infinity) in Sprague-Dawley rat assessed as tenofovir level at 10 mg/kg, po administered daily for 7 days measured on day 7; assay type: ADME, organism-based, Plasma; set-up: time infinity, dose 10 mg/kg, route oral; details: in vivo, 168 h; summary of the method: as §1
[22] = Cytotoxicity against human PBMC by XTT assay; assay type: cell-based; summary of the method: as §3
Rattus norvegicus [23] = test: AUC (0 to infinity) in Sprague-Dawley rat assessed as tenofovir level at 100 mg/kg, po administered daily for 7 days measured on day 7; assay type: ADME, organism-based, Plasma; set-up: time infinity, dose 100 mg/kg, route oral; details: in vivo, 168 h; summary of the method: as §1
[24] = Cytotoxicity against human MT2 cells; assay type: cell-based
Summary of the method: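 MT-2 cells in RPMI 1640 with 10% FBS and 10 mM HEPES, exposed to threefold serial drug dilutions. CC50 calculated from cell counts and viability.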

Rattus norvegicus [25] = test: Elimination half life in Sprague-Dawley rat assessed as tenofovir level at 30 mg/kg, po administered daily for 7 days measured on day 1; assay type: ADME, organism-based; set-up: dose 30 mg/kg, route oral; details: in vivo, 168 h; summary of the method: as §1
Hepatitis B virus [26] = test: Antiviral activity against HBV in human HepG2(2.2.15) cells assessed as viral DNA levels treated for 9 days measured after 24 hrs; assay type: functional, organism-based
Summary of the method: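 Confluent 2.2.15 cells in RPMI 1640 with 2% FBS, given nine consecutive daily doses with daily medium change (six cultures per concentration on two replicate plates). HBV DNA quantified by blot hybridization 24 h after the last treatment.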

Rattus norvegicus [27] = test: Elimination half life in Sprague-Dawley rat assessed as tenofovir level at 100 mg/kg, po administered daily for 7 days measured on day 7; assay type: ADME, organism-based; set-up: dose 100 mg/kg, route oral; details: in vivo, 168 h; summary of the method: as §1
Rattus norvegicus [28] = test: Elimination half life in Sprague-Dawley rat assessed as tenofovir level at 30 mg/kg, po administered daily for 7 days measured on day 7; assay type: ADME, organism-based; set-up: dose 30 mg/kg, route oral; details: in vivo, 168 h; summary of the method: as §1
Rattus norvegicus [29] = test: Tmax in Sprague-Dawley rat assessed as tenofovir level at 100 mg/kg, po administered daily for 7 days measured on day 7; assay type: ADME, organism-based; set-up: dose 100 mg/kg, route oral; details: in vivo, 168 h; summary of the method: as §1
[30] = Selectivity index, ratio of CC50 for human MT2 cells to EC50 for HIV1 LAI; assay type: toxicity, cell-based; details: read-out: Ratio CC50/EC50

EC50 (Hepatitis B virus [1]): 2.25 µM
beta t1/2 (Rattus norvegicus [2]): 9.2 h
AUC (Rattus norvegicus [3]): 3639.5 ng·h/mL
Tmax (Rattus norvegicus [5]): 2.4 h
AUC (Rattus norvegicus [6]): 775.2 ng·h/mL
AUC (Rattus norvegicus [7]): 1808.1 ng·h/mL
Tmax (Rattus norvegicus [9]): 4 h
EC50 [10]: 3.2 µM
Tmax (Rattus norvegicus [12]): 12 h
beta t1/2 (Rattus norvegicus [13]): 10.9 h
beta t1/2 (Rattus norvegicus [14]): 7.2 h
AUC (Rattus norvegicus [15]): 2790.5 ng·h/mL
EC50 [16]: 0.65 µM
Tmax (Rattus norvegicus [18]): 2 h
Tmax (Rattus norvegicus [20]): 4 h
AUC (Rattus norvegicus [21]): 1226.9 ng·h/mL
AUC (Rattus norvegicus [23]): 7373.4 ng·h/mL
beta t1/2 (Rattus norvegicus [25]): 10.1 h
EC50 (Hepatitis B virus [26]): 7.2 µM
beta t1/2 (Rattus norvegicus [27]): 9 h
beta t1/2 (Rattus norvegicus [28]): 7.6 h
Tmax (Rattus norvegicus [29]): 12 h
SMILES: C[C@H](Cn1cnc2c(N)ncnc21)OCP(=O)(O)O [TENOFOVIR ANHYDROUS]
CC50 [4]: > 100 µM
CC50 at 24 h [8]: > 300 µM
Ratio CC50/EC50 [11]: >133
Ratio CC50/EC50 [17]: 396
Ratio CC50/EC50 [19]: >41.7
CC50 [22]: 1270 µM
CC50 [24]: > 100 µM
selectivity ratio [30]: > 154

Reference: ChEMBL document CHEMBL1152819, “Evaluation of hexadecyloxypropyl-9-R-[2-(Phosphonomethoxy)propyl]- adenine, CMX157, as a potential treatment for human immunodeficiency virus type 1 and hepatitis B virus infections” (Antimicrob Agents Chemother, 2007)
